Entries after “also recorded” stand apart in the source; their conditions may differ.

Three molecules from publication PMC11661184 (bioRxiv, 2024) can be followed below.

For one test, the target named is WT CaM (Homo sapiens, UniProt P0DP23). In words: Isothermal titration calorimetry, WT CaM. It is filed as binding. Conditions: ITC, 2 mM Ca2+. In a few lines: (§1)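 The ITC cell held 15 µM CaM variant and the syringe 810 µM hTRPA1¹⁰⁸⁹⁻¹¹¹⁹ peptide. Both were buffer-matched in storage buffer (50 mM Tris pH 8.0, 150 mM NaCl, 2 mM CaCl₂, 0.1 mM PMSF). There were 35 injections spaced 240 s apart, with stirring at 290 RPM. Data were fitted to a one-site model.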
For orientation: Isothermal titration calorimetry measures the heat released or taken up as one component is titrated into another.

Another test deals with 15N-labeled CaM12. Description: 15N-1H HSQC NMR, CaM12. The test is classed as binding, human. Conditions: 1:1 molar ratio, 25 °C, 700 MHz.
Another test concerns CaM (Calmodulin-agarose). In words: CaM-agarose pulldown of TRPA1 constructs. The test is classed as binding. An outline of the steps:
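HEK293T cells were transfected with tagged TRPA1 constructs and lysed after 16-24 h in Tris pH 8.0 buffer containing 5 mM DDM and 500 µM EGTA. Free Ca²⁺ was set with CaCl₂, calculated from EGTA constants. 100 µg lysate was incubated with CaM-agarose for 1 h at 4 °C, washed, then eluted with 5 mM EGTA. Detection was by anti-FLAG or anti-MBP immunoblot, with tubulin input control. Enrichment is relative to the maximum within each replicate.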

Another test concerns 15N-labeled WT CaM. Description: 15N-1H HSQC NMR, WT CaM. The test is classed as binding, human. Particulars: 1:1 molar ratio, 25 °C, 700 MHz.
A further test concerns the target CaM12 (Homo sapiens, UniProt P0DP23). Description: Isothermal titration calorimetry, CaM12. The test is classed as binding. Conditions: ITC, 2 mM Ca2+. In a few lines: as §1
The subject of another test is hTRPA1^Δ1109–1119. In words: TEVC block of residual current, hTRPA1^Δ1109–1119. It is filed as cell-based, human. Conditions: 10 µM A-967079.
Another test has as its system TurboID-CaM C-lobe. Description: Proximity biotinylation in HEK293T cells. Conditions: 50 µM biotin 15 min, basal Ca2+; n=4. It is filed as cell-based, human. An outline of the steps:
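HEK293T cells co-expressed 3xFLAG-TurboID or 3xFLAG-TurboID-CaM C-lobe with 3xFLAG-hTRPA1 variants. About 48 h post-transfection, 50 uM biotin was added to the culture medium. After 15 min, cells were lysed and proteins captured on anti-FLAG resin (1 h, 4 °C), then eluted with 125 µg/ml 3xFLAG peptide. Biotinylated proteins were detected with HRP-streptavidin (1:50,000).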

For test [1], the system named is hTRPA1 expressed in Xenopus laevis oocytes. It is filed as cell-based, human.
Test [2] has as its system hTRPA1 channel activity in HEK293T cells. Description: Ratiometric Ca2+ imaging of TRPA1 variant activity. The test is classed as cell-based, human. Particulars: baseline, 10 µM or 100 µM AITC; n=4. In a few lines: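 HEK293T cells (DMEM, 10% calf serum) were transiently transfected. At 16-24 h they were replated on poly-L-lysine glass, with parallel anti-FLAG immunoblot to check expression. One hour later cells were loaded with 10 µg/mL Fura-2 AM and 0.025% Pluronic F-127 in Ringer's for 1 h at RT. […] At least 90 cells per condition per experiment were analysed, with untransfected background subtracted. Mean ± SEM; two-tailed t-test.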

The test system of the next test is V5-tagged WT CaM. In words: Immunofluorescence co-localization with V5-WT CaM in Neuro2A cells. The test is classed as cell-based, human. An outline of the steps:
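Neuro2A cells were grown in DMEM with 10% FBS, transfected, then placed on poly-L-lysine coverslips for 16-20 h. Cells were fixed in 4% PFA, permeabilised with 0.1% Triton and blocked in 4% BSA. Staining used anti-V5 (1:500), Alexa488 anti-mouse (1:700) and Cy3 anti-FLAG (1:500), each for 45 min at RT. Airyscan images (63x oil) were deconvolved. Per-cell pixel-intensity Pearson's R used thresholds from mono-stained samples. Mean ± SD; two-tailed t-test.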

Test [3] has as its system hTRPA1 expressed in Xenopus laevis oocytes. Description: Two-electrode voltage clamp, Ca2+ potentiation and desensitization. The test is classed as cell-based, human.

For “hTRPA1^1089–1119: hTRPA1 distal C-terminus peptide, residues 1089–1119, bacterially purified and liberated from MBP (DRFKKEQMEQRNSRWNTVLRAVKAKTHHLEP)”, the “Number of binding events observed” value with WT CaM and with CaM12 was “single binding event” each time. The “Chemical shift perturbations (CSPs)” value with 15N-labeled CaM12 is recorded as “observed predominantly in the C-lobe; also recorded: more CSPs in the C-lobe than WT CaM”; in the test on 15N-labeled WT CaM, “observed predominantly in the C-lobe”. Besides, the “CaM binding of MBP-tagged C-terminal peptides” value in the test on CaM (Calmodulin-agarose) (MBP-tagged, expressed in HEK293T, absence or presence of Ca2+) is “bound CaM in a Ca^2+-dependent manner”.
With `CCC(=N\O)/C(C)=C/c1ccc(F)cc1` [A-967079], the “Inhibition of residual activity” value with hTRPA1^Δ1109–1119 is “inhibited”.

B1: hTRPA1^Δ1109–1119: hTRPA1 truncation lacking only the terminal 11 amino acids (protein)
chain: MKRSLRKMWRPGEKKEPQGVVYEDVPDDTEDFKESLKVVFEGSAYGLQNFNKQKKLKRCDDMDTFFLHYAAAEGQIELMEKITRDSSLEVLHEMDDYGNTPLHCAVEKNQIESVKFLLSRGANPNLRNFNMMAPLHIAVQGMNNEVMKVLLEHRTIDVNLEGENGNTAVIIACTTNNSEALQILLKKGAKPCKSNKWGCFPIHQAAFSGSKECMEIILRFGEEHGYSRQLHINFMNNGKATPLHLAVQNGDLEMIKMCLDNGAQIDPVEKGRCTAIHFAATQGATEIVKLMISSYSGSVDIVNTTDGCHETMLHRASLFDHHELADYLISVGADINKIDSEGRSPLILATASASWNIVNLLLSKGAQVDIKDNFGRNFLHLTVQQPYGLKNLRPEFMQMQQIKELVMDEDNDGCTPLHYACRQGGPGSVNNLLGFNVSIHSKSKDKKSPLHFAASYGRINTCQRLLQDISDTRLLNEGDLHGMTPLHLAAKNGHDKVVQLLLKKGALFLSDHNGWTALHHASMGGYTQTMKVILDTNLKCTDRLDEDGNTALHFAAREGHAKAVALLLSHNADIVLNKQQASFLHLALHNKRKEVVLTIIRSKRWDECLKIFSHNSPGNKCPITEMIEYLPECMKVLLDFCMLHSTEDKSCRDYYIEYNFKYLQCPLEFTKKTPTQDVIYEPLTALNAMVQNNRIELLNHPVCKEYLLMKWLAYGFRAHMMNLGSYCLGLIPMTILVVNIKPGMAFNSTGIINETSDHSEILDTTNSYLIKTCMILVFLSSIFGYCKEAGQIFQQKRNYFMDISNVLEWIIYTTGIIFVLPLFVEIPAHLQWQCGAIAVYFYWMNFLLYLQRFENCGIFIVMLEVILKTLLRSTVVFIFLLLAFGLSFYILLNLQDPFSSPLLSIIQTFSMMLGDINYRESFLEPYLRNELAHPVLSFAQLVSFTIFVPIVLMNLLIGLAVGDIAEVQKHASLKRIAMQVELHTSLEKKLPLWFLRKVDQKSTIVYPNKPRSGGMLFHIFCFLFCTGEIRQEIPNADKSLEMEILKQKYRLKDLTFLLEKQHELIKLIIQKMEIISETEDDDSHCSFQDRFKKEQMEQRNSRWNTVLR
For B1, the “TRPA1 biotinylation with TurboID-CaM C-lobe” value with TurboID-CaM C-lobe is reported as “reduced biotinylation”. In test [1] (Ca2+-free), the “AITC sensitivity versus WT hTRPA1” value is “slightly reduced AITC sensitivities”. For the same molecule, in test [1] (absence of Ca2+, activation and closing at +80 mV, n=8), the “Gating kinetics and peak current amplitudes” value is reported as “not significantly different from WT hTRPA1”. In addition, the “Basal and agonist-evoked channel activity compared to WT hTRPA1” value in [2] was “increased basal and agonist-evoked activity”. Also, the “CaM binding at basal Ca2+ concentration” value with CaM (Calmodulin-agarose) (basal Ca2+, n=3 independent experiments) was “failed to bind CaM”. Further, the “Co-localization with WT CaM (deconvolved IF images)” value in the test with V5-tagged WT CaM (resting Neuro2A cells, Airyscan) was “greatly reduced co-localization”. Further, in the test with V5-tagged WT CaM (Δ1109–1119 compared to WT, n=41 or 40 cells, ***p=0.0002), the “Pearson's correlation coefficient (R) of CaM:TRPA1 co-localization” value is on record as “significant reduction in the CaM:TRPA1 co-localization”. Also, the “Potentiation by extracellular Ca2+” value in [3] (250 µM AITC, 1.8 mM Ca2+, comparable peak current amplitudes) is listed as “rapid potentiation”. For the same molecule, in test [3] (5 minutes after 1.8 mM extracellular Ca2+, n=10 or 12 oocytes), the “Residual activity after extracellular Ca2+ (of initial activity)” value is on record as 20–30%. For the same molecule, the “Increase in translocated charge versus WT hTRPA1” value in test [3] (+80 mV) is 5 fold; in test [3] (−80 mV) it was “large, albeit nonsignificant increase”. The “Slowing of potentiation versus WT hTRPA1” value in test [3] (+80 mV, 1.8 mM Ca2+) was ~ 1.8 fold; in [3] (−80 mV, 1.8 mM Ca2+) it was ~ 3 fold. Besides, the “Slowing of desensitization versus WT hTRPA1” value in [3] (+80 mV, 1.8 mM Ca2+, n=10 or 12 oocytes) is reported as 16 fold; in test [3] (−80 mV, 1.8 mM Ca2+, n=10 or 12 oocytes), 10 fold.
